From ChEMBL document CHEMBL1130028, “A comparison of structure-activity relationships between spermidine and spermine analogue antineoplastics” (J Med Chem, 1997) come the findings set out here.

The nature of data set [1]: Effect on ornithine decarboxylase (ODC) tested at 1 uM at 4 hour in L1210 cells. The format is functional, Mus musculus. Summed up: (§1)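 L1210 cells were exposed to 1 μM analogue, for 4 h (ODC) or 6 h (AdoMetDC). Activity was measured as 14CO2 released from [14C]carboxyl-labelled L-ornithine (ODC) or S-adenosyl-L-methionine (AdoMetDC) and given as percent of untreated control. Each run included DEHSPM-treated positive controls. Values are the mean of at least three experiments.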

Data set [2] relates to L1210. The experiment in a line: Percentage of putrescine after 48 hr exposure to the compound (0.9 uM ) in L1210 cells. It is filed as functional, Mus musculus. Summed up:
(§2)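 Murine L1210 leukemia cells in log-phase growth (RPMI-1640, 10% fetal calf serum or NuSerum, HEPES-MOPS, 1 mM aminoguanidine) exposed to analogue for 48 h. Cells washed twice with cold RPMI-1640 and extracted with 0.6 N HClO4. PUT, SPD and SPM measured by HPLC of DANSYL derivatives and given as percent of untreated controls. Triplicate flasks per experiment.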

The subject of data set [3] is L1210. The experiment in a line: Percentage of spermidine after 48 hr of exposure to the compound (4.5 uM ) in L1210 cells. The format is functional, Mus musculus. Summed up: as §2
Data set [4] relates to L1210. The experiment in a line: Percentage of spermidine after 48 hr of exposure to the compound (0.9 uM ) in L1210 cells. The format is functional, Mus musculus. The procedure, abridged: as §2
Data set [5] has as its system L1210. The experiment in a line: Percentage of spermine after 48 hr exposure to the compound (4.5 uM ) in L1210 cells. It is filed as functional, Mus musculus. The procedure, abridged:
as §2

In data set [6] the test system is L1210. The experiment in a line: Percentage of putrescine after 48 hr exposure to the compound (4.5 uM ) in L1210 cells. It is filed as functional, Mus musculus. The procedure, abridged:
as §2

In data set [7] the test system is L1210. Kind of data set: Growth inhibitory activity against L1210 cells (48h). It is filed as functional, cell-based. To be noted: Mus musculus, L1210, 48 h. The procedure, abridged: (§3)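 Murine L1210 leukemia cells were kept in log growth in RPMI-1640 with 10% fetal calf serum or NuSerum, HEPES-MOPS buffer and 1 mM aminoguanidine. IC50 is the concentration giving 50% of untreated control growth, as the mean of at least two experiments.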

Data set [8] has as its system L1210. The experiment in a line: Growth inhibitory activity against L1210 cells (96h). The settings on record: Mus musculus, L1210, 96 h. The format is functional, cell-based. The procedure, abridged:
as §3

The target of data set [9] is Spermidine/spermine N(1)-acetyltransferase (SAT) (Mus musculus) (UniProt Q6P8J2+P48026). Kind of data set: Effect on Spermidine/Spermine-Acetyltransferase (SSAT ) at 10 uM at 48 hour in L1210 cells. It is filed as functional, cell-based. Summed up:
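L1210 cells were exposed to 10 μM triamine for 48 h. SSAT activity was taken as [14C]N1-acetylspermidine formed from spermidine and [14C]acetyl-CoA, given as percent of untreated control. DENSPM-treated cells served as positive control. Values are the mean of at least three experiments.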

Data set [10] in a line: Binding affinity values for polyamine transporter was determined.
Data set [11] addresses T1, S-adenosylmethionine decarboxylase proenzyme 1 (Mus musculus) (UniProt P0DMN7).
T1 sequence (whole entry): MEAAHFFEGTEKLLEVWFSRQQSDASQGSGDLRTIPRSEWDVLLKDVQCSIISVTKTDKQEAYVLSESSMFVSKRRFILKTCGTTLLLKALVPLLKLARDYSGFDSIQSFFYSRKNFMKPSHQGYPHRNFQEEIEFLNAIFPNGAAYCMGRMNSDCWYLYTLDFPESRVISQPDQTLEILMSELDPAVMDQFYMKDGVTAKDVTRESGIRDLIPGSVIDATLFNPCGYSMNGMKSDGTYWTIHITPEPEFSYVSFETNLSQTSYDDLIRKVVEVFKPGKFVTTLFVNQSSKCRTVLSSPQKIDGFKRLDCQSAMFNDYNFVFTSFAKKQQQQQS
The experiment in a line: Effect on S-Adenosyl-methionine decarboxylase (AdoMetDC) tested at 1 uM at 6 hour in L1210 cells. The format is functional, cell-based. The procedure, abridged:
as §1

Data set [12] in a line: The chronic lethal dose administered as intraperitoneal injection in mice. The format is ADME. The settings on record: mouse, in vivo, ip. The procedure, abridged: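 Female CD-1 mice, 10–12 weeks old. Analogue given as hydrochloride salt by ip injection three times daily for 6 days (18 doses). Appetite, weight and appearance monitored daily, and lethality scored 10 days after the final dose.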

Data set [13] concerns L1210. The experiment in a line: Percentage of spermine (after 48 hr exposure to 500 uM) in L1210 cells. The format is functional, Mus musculus. Summed up:
(§4)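 Log-phase L1210 cells were treated for 48 h with analogue at two concentrations. Cells were washed twice in cold RPMI-1640 and extracted with 0.6 N HClO4. Putrescine, spermidine and spermine were quantified by HPLC of dansyl derivatives and given as percent of untreated controls. Runs were in triplicate with untreated controls.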

Data set [14] relates to L1210. Kind of data set: Percentage of putrescine (after 48 hr exposure to 100 uM) in L1210 cells. The format is functional, Mus musculus. Summed up: as §4
Data set [15] has as its system L1210. Kind of data set: Percentage of putrescine after 48 hr exposure to the compound (500 uM ) in L1210 cells. The format is functional, Mus musculus. The procedure, abridged:
as §4

The subject of data set [16] is L1210. Kind of data set: Intracellular levels in L1210 cells following 500 uM exposure. The format is functional, Mus musculus. Summed up: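 L1210 cells were grown 48 h in medium containing 500 μM analogue. Cellular contents were analysed by HPLC of dansyl derivatives and given as pmol/10^6 cells, as parent drug and metabolites with the % of total drug in the cell.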

For data set [17], the system named is L1210. The experiment in a line: Percentage of spermine (after 48 hr exposure to 100 uM) in L1210 cells. It is filed as functional, Mus musculus. Summed up: as §4
Data set [18] relates to L1210. The experiment in a line: Percentage of spermidine (after 48 hr exposure to 100 uM) in L1210 cells.
For data set [19], the system named is L1210. The experiment in a line: Percentage of spermidine (after 48 hr exposure to 500 uM) in L1210 cells.
The subject of data set [20] is L1210. The experiment in a line: Percentage of putrescine after 48 hr exposure to the compound (125 uM ) in L1210 cells. The format is functional, Mus musculus. Summed up: as §4
Data set [21] relates to L1210. Kind of data set: Percentage of spermidine after 48 hr of exposure to the compound (125 uM ) in L1210 cells. It is filed as functional, Mus musculus. Summed up:
as §4

Data set [22] deals with L1210. Kind of data set: Percentage of spermidine after 48 hr of exposure to the compound (25(10)uM ) in L1210 cells. It is filed as functional, Mus musculus. Summed up: as §4
In data set [23] the test system is L1210. Kind of data set: Percentage of spermine after 48 hr exposure to the compound (125 uM ) in L1210 cells. It is filed as functional, Mus musculus. The procedure, abridged:
as §4

Data set [24] relates to L1210. The experiment in a line: Percentage of putrescine after 48 hr exposure to the compound (25(10)uM ) in L1210 cells. The format is functional, Mus musculus. Summed up:
as §4

Bounds are passed on as bounds.

Chain of Spermidine/spermine N(1)-acetyltransferase (SAT) (Mus musculus) (P48026 whole entry, looked up): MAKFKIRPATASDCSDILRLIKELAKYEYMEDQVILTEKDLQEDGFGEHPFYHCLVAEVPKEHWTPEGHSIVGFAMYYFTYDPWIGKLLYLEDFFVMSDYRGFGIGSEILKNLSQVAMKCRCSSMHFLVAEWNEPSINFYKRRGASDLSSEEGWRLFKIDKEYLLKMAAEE
Chain of Spermidine/spermine N(1)-acetyltransferase (SAT) (Mus musculus) (Q6P8J2 whole entry, looked up): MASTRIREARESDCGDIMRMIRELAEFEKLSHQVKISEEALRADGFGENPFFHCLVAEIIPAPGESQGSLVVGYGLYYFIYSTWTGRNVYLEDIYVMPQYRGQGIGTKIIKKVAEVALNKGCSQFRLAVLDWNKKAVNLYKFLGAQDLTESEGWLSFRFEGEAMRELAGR

As a reminder, the IC50 is the concentration needed to halve the response being measured. By Ki is commonly meant the dissociation constant of the complex between target and ligand, obtained from inhibition or displacement. A high value points to weaker binding. `NCCCNCCCN` [NORSPERMIDINE]: in data set [1], the ODC was 11%. The Polyamine in data set [2] is on record as 38%; in [3], 12%; in [4], 44%; in data set [5] it was 83%; in data set [6] it was 0%. Also, the results for the IC50 in data set [7] and in data set [8] were 0.9 µM and 0.5 µM, respectively. In addition, the SSAT in data set [9] stood at 150%. Further, in data set [10], the Ki was 7.2 µM. This compound gave an AdoMetDC in [11] of 62%.

As usually defined, the LD50 is the dose expected to kill half of the subjects tested. The compound `CCNCCCCNCCCCCNCCCCNCC` came in with an LD50 in data set [12] of 48 mg/kg/day.

On to `CCNCCCCNCCCN`, for which the Polyamine in data set [13] was determined as 61%; in data set [14], 0%; in data set [15], 0%; in data set [17], 84%. In [1], this compound had an ODC of 17%. For the same compound, in data set [16], the “Picoequivalents of amine/10e6 cells” value was found to be 17990. The IC50 was greater than 100 µM in [7] and 40 µM in [8]. The compound also came in with an SSAT in [9] of 400%. The same compound registered a Ki in [10] of 7 µM. This compound also had an AdoMetDC in data set [11] of 54%. Moreover, the Spermidine % was determined as 26% in [18] and 15% in data set [19].

As for `CCCNCCCNCCCCN`, the Polyamine amounted to 72% in data set [13], 0% in [14], 0% in [15] and 90% in data set [17]. Besides, the ODC in data set [1] was 18%. For the same compound, the “Picoequivalents of amine/10e6 cells” value in data set [16] is 18250. In addition, the IC50 in data set [7] is greater than 100 µM; in data set [8], 28 µM. The compound further gave an SSAT in data set [9] of 1200%. In [10], this compound yielded a Ki of 3 µM. For the same compound, the AdoMetDC in [11] was 56%. For the same compound, the Spermidine % stood at 25% in [18] and 15% in data set [19].

For the compound `CCNCCCCNCCCCNCC`, in data set [1], the ODC turned out to be 47%. Besides, the Polyamine is 0% in [20]; 3% in data set [21]; 6% in data set [22]; 97% in data set [23]; 0% in data set [24]. Moreover, the “Picoequivalents of amine/10e6 cells” value in data set [16] stood at 16920. Besides, the IC50 in data set [7] came out at 22 µM; in data set [8] it was 0.35 µM. Besides, the SSAT in data set [9] is 640%. The same compound showed a Ki in [10] of 19 µM. In data set [11], this compound had an AdoMetDC of 90%.
